Experimental data of several laboratories.
Lines come from different studies, so protocols differ.
Target: Cytochrome P450 1A2 (CYP1A2, Homo sapiens, UniProt P05177)
Effect on: enzyme activity
Action: inhibitor

COc1ccc2c(Cc3ccccc3F)c3[n+](cc2c1OC)CCc1cc2c(cc1-3)OCO2 — IC50: > 10000 nM
CCc1cc(/C(C)=N/OCc2ccc(C3CCCCC3)c(C(F)(F)F)c2)ccc1CN1CC(C(=O)O)C1 — IC50 (human, liver microsomes; 20 min): > 1100 nM
CCC(C)(C)C(=O)O[C@H]1C[C@@H](C)C=C2C=C[C@H](C)[C@H](CC[C@@H](O)C[C@@H](O)CC(=O)O)[C@H]21 — IC50 (fluorescence): > 100000 nM
CCn1c(C(=O)N(C2CC2)C2CC2)cc2c3c(ncn3C)c(Nc3cc(C)n(C)n3)nc21 — Ki (human, liver microsomes): 600 nM
C=CC(=O)Nc1cc(Nc2nccc(Nc3cc(Cl)c(F)cc3C(C)(C)O)n2)c(OC)cc1N1CC[C@@H](N(C)C)C1 — IC50 (human, liver microsomes): > 30000 nM
CC(CN1c2ccccc2Sc2ccccc21)N(C)C (stereo not drawn) — IC50 (fluorescence): 1000 nM
C#Cc1cccc(-c2cc(=O)c3ccccc3o2)c1 — Ki (6 min, pH 7.6): 800 nM
CCCN(CCC)CCc1cccc2c1CC(=O)N2 — IC50 (fluorescence): 540000 nM
COc1ccn2c(Nc3ccccc3F)c(-c3ccncn3)nc2c1 — IC50: 1800 nM
Cc1cc(C)c2c(c1)[C@@H](N(Cc1cc(C(F)(F)F)cc(C(F)(F)F)c1)c1nnn(C)n1)CCCN2C[C@H]1CC[C@H](C(=O)O)CC1 — Ki (human, liver microsomes; pH 7.4): 7100 nM
COc1ccc2cc3[n+](cc2c1OC)CCc1cc2c(cc1-3)OCO2 — IC50: > 10000 nM
C#Cc1cccc2oc(-c3ccccc3)cc(=O)c12 — Ki (6 min, pH 7.6): 810 nM
